≈ marks a conversion by molar mass, not a printed value. One block for each molecule: values may come before it.
Columns and labels:
[1] = biological target: T1, Serine/threonine-protein kinase pim-1 (Homo sapiens, UniProt P11309); assay: Inhibition of PIM1 (unknown origin) using 5-FAM-RSRHSSYPAGT-CONH2 as substrate after 2 hrs by electrophoretic mobility shift assay
[2] = biological target: T1, Serine/threonine-protein kinase pim-1; assay: Inhibition of full length recombinant human N-terminal His-tagged PIM1 (1 to 313 end residues) expressed in baculovirus infected sf21 cells using S6K2 peptide as substrate by electrophoretic mobility shift assay
hERG (KCNH2) = hERG (KCNH2) (Homo sapiens, UniProt Q12809); assay: Inhibition of human ERG expressed in CHO cells at 10 uM by patch clamp method relative to control; type: cell-based; details: CHO cells expressing human ERG
Summary of the method: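 hERG block measured by patch clamp with compound at 10 μM; performed by a contract lab (Cerep).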

[3] = Permeability in human Caco2 cells at 10 uM; type: ADME, cell-based; details: Caco-2, read-out: permeability
Summary of the method: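 Caco-2 monolayer permeability measured with compound at 10 μM, reported in units of 10–6 cm/s; performed by a contract lab (Cerep).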

[4] = Stability in mouse liver microsomes assessed as parent compound remaining at 1 uM after 1 hr; type: ADME, microsome; details: read-out: Stability
Summary of the method: (§1)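 Compound at 1 μM incubated with liver microsomes (0.3 mg/mL protein) at 37 °C for 1 h; value is percent of parent remaining. Performed by a contract lab (Cerep).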

[5] = Stability in human liver microsomes assessed as parent compound remaining at 1 uM after 1 hr; type: ADME, microsome; details: read-out: Stability; summary of the method: as §1
[6] = biological target: T2, Serine/threonine-protein kinase D2 (Homo sapiens) (UniProt Q9BZL6); assay: Inhibition of full length recombinant human N-terminal GST-tagged PKD2 (1 to 878 end residues) expressed in baculovirus infected sf21 cells at 200 nM using GS peptide as substrate by electrophoretic mobility shift assay relative to control
T2 sequence (whole entry): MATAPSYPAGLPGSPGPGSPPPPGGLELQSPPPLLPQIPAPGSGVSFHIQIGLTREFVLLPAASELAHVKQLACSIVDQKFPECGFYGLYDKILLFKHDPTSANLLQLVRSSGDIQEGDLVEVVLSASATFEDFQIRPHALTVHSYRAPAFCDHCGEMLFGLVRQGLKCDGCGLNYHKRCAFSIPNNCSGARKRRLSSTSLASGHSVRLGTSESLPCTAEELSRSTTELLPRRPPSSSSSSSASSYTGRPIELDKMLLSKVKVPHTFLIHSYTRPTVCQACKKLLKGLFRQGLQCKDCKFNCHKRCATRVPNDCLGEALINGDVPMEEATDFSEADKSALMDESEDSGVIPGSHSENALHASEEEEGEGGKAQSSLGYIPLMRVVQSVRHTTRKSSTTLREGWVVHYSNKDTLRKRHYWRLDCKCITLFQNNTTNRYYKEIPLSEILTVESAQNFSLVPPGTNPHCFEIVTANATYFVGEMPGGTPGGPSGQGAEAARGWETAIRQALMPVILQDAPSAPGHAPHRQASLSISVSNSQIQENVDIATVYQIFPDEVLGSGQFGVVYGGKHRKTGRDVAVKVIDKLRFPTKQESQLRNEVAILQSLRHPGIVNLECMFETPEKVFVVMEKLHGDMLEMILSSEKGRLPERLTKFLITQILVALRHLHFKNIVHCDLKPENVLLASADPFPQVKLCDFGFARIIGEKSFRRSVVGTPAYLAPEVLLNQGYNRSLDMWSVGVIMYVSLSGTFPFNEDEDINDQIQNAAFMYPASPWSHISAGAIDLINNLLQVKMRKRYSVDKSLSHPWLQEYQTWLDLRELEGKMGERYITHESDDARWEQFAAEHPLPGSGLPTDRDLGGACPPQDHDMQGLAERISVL
Summary of the method: (§2)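 Single-point screen of a 52-kinase panel with compound at 200 nM, read as % inhibition of each kinase; run by a contract lab (Carna Biosciences).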

[7] = biological target: Platelet-derived growth factor receptor alpha (Homo sapiens) (UniProt P16234); assay: Inhibition of recombinant human N-terminal GST-tagged PDGFRalpha cytoplasmic domain (550 to 1089 end residues) expressed in baculovirus infected sf21 cells at 200 nM using CSKtide as substrate by electrophoretic mobility shift assay relative to control; summary of the method: as §2
WI-38 = assay: Growth inhibition of human WI38 cells after 48 hrs by CCK8 assay; type: cell-based; details: WI-38, 48 h
Summary of the method: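 Cells incubated with compound for 48 h for growth inhibition.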

[8] = Aqueous solubility of the compound in pH 7.4 PBS by HPLC-UV method; type: physicochemical
Summary of the method: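 Tested in PBS pH 7.4 with a final DMSO concentration of 2%; performed by a contract lab (Cerep).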

[9] = biological target: T3, Serine/threonine-protein kinase pim-3 (Homo sapiens, UniProt Q86V86); assay: Inhibition of full length recombinant human N-terminal GST-tagged PIM3 (1 to 326 end residues) expressed in baculovirus infected sf21 cells using S6K2 peptide as substrate by electrophoretic mobility shift assay
[10] = biological target: T4, Serine/threonine-protein kinase pim-2 (Homo sapiens, UniProt Q9P1W9); assay: Inhibition of full length recombinant human N-terminal GST-tagged PIM2 (1 to 311 residues) expressed in baculovirus infected sf21 cells using S6K2 peptide as substrate by electrophoretic mobility shift assay
[11] = biological target: Death-associated protein kinase 1 (Homo sapiens) (UniProt P53355); assay: Inhibition of recombinant human N-terminal GST-tagged DAPK1 catalytic domain (1 to 289 residues) expressed in baculovirus infected sf21 cells at 200 nM using DAPK1tide as substrate by electrophoretic mobility shift assay relative to control; summary of the method: as §2
[12] = biological target: T3, Serine/threonine-protein kinase pim-3; assay: Inhibition of full length recombinant human N-terminal GST-tagged PIM3 (1 to 326 end residues) expressed in baculovirus infected sf21 cells at 200 nM using S6K2 peptide as substrate by electrophoretic mobility shift assay relative to control; summary of the method: as §2
[13] = Growth inhibition of human MOLM16 cells after 72 hrs by CCK8 assay; type: functional, cell-based; details: MOLM16, 72 h
[14] = biological target: T4, Serine/threonine-protein kinase pim-2; assay: Inhibition of full length recombinant human N-terminal GST-tagged PIM2 (1 to 311 residues) expressed in baculovirus infected sf21 cells at 200 nM using S6K2 peptide as substrate by electrophoretic mobility shift assay relative to control; summary of the method: as §2
[15] = biological target: T1, Serine/threonine-protein kinase pim-1; assay: Inhibition of full length recombinant human N-terminal His-tagged PIM1 (1 to 313 end residues) expressed in baculovirus infected sf21 cells at 200 nM using S6K2 peptide as substrate by electrophoretic mobility shift assay relative to control; summary of the method: as §2
[16] = biological target: Rho-associated protein kinase 1 (Homo sapiens) (UniProt Q13464); assay: Inhibition of recombinant human N-terminal GST-tagged ROCK1 catalytic domain (1 to 477 residues) expressed in baculovirus infected sf21 cells at 200 nM using LIMKtide as substrate by electrophoretic mobility shift assay relative to control; summary of the method: as §2
[17] = biological target: Protein kinase C alpha type (Homo sapiens) (UniProt P17252); assay: Inhibition of full length recombinant human N-terminal GST-tagged PKCalpha (1 to 672 residues) expressed in baculovirus infected sf21 cells at 200 nM using PKC peptide as substrate by electrophoretic mobility shift assay relative to control; summary of the method: as §2

Compound: CCc1ccc2c(/C=C3\Oc4c(ccc(O)c4CN4CCNCC4)C3=O)c[nH]c2n1
IC50 [1]: 16 nM

Compound: COc1ccc2c(c1CN1CCNCC1)O/C(=C\c1n[nH]c3ccccc13)C2=O
Papp at 10 µM [3]: 0.89 ×10⁻⁶ cm/s | remaining at 1 h, 1 µM [4]: 83% | remaining at 1 h, 1 µM [5]: 68%

Compound: CN1CCC(CNc2ccc3ncc(-c4cccc(OC(F)(F)F)c4)n3n2)CC1 [SGI-1776]
IC50 (WI-38): 1.7 µM | IC50 [13]: 600 nM

Compound: Cc1ccc2c(/C=C3\Oc4c(ccc(O)c4CN4CCNCC4)C3=O)c[nH]c2n1
IC50 [1]: 3.8 nM | IC50 [10]: 510 nM

Compound: COc1ccc2c(c1CN1CCNCC1)O/C(=C\c1c[nH]c3nc(-c4ccccc4)ccc13)C2=O
IC50 [1]: 16 nM

Compound: CCCc1ccc2c(/C=C3\Oc4c(ccc(OC)c4CN4CCNCC4)C3=O)c[nH]c2n1
IC50 [1]: 4.5 nM

Compound: N[C@@H]1CCCN(c2c(/C=C3\SC(=O)NC3=O)cccc2-c2ccccc2)C1
IC50 (WI-38): > 10 µM | IC50 [13]: 12 nM

Compound: O=C1/C(=C/c2c[nH]c3ncccc23)Oc2c1ccc(O)c2CN1CCNCC1
IC50 [1]: 2 nM | IC50 [10]: 420 nM

Compound: O=C1/C(=C/c2c[nH]c3nc(F)ccc23)Oc2c1ccc(O)c2CN1CCNCC1
IC50 [1]: 1.8 nM

Compound: CCCCc1ccc2c(/C=C3\Oc4c(ccc(OC)c4CN4CCNCC4)C3=O)c[nH]c2n1
IC50 [1]: 2.1 nM

Continued, in another order:

IC50 [2]: 1.3 nM | Papp at 10 µM [3]: 1.7 ×10⁻⁶ cm/s | remaining at 1 h, 1 µM [4]: 63% | remaining at 1 h, 1 µM [5]: 82% | inhibition [6]: 30% | inhibition [7]: 63% | IC50 [1]: 1.4 nM | solubility [8]: 130 µM (≈ 53.4 µg/mL) | IC50 [9]: 0.88 nM | IC50 [10]: 140 nM | inhibition [12]: > 99% | inhibition [14]: 58% | inhibition [15]: 99%
Compound: O=C1/C(=C/c2c[nH]c3nc(Cl)ccc23)Oc2c1ccc(O)c2CN1CCNCC1
inhibition at 10 µM (hERG (KCNH2)): 30% | IC50 (WI-38): > 10 µM | inhibition [11]: 57% | IC50 [13]: 200 nM

inhibition [16]: 50% | inhibition [6]: 90% | inhibition [17]: 10% | IC50 [1]: 1.1 nM | IC50 [10]: 290 nM | inhibition [14]: 23%
Compound: CCc1ccc2c(/C=C3\Oc4c(ccc(OC)c4CN4CCNCC4)C3=O)c[nH]c2n1
inhibition [11]: 77%

inhibition [16]: > 75% | Papp at 10 µM [3]: 2.1 ×10⁻⁶ cm/s | remaining at 1 h, 1 µM [4]: 72% | remaining at 1 h, 1 µM [5]: 90% | inhibition [17]: > 75% | IC50 [1]: 0.84 nM | solubility [8]: ≥ 200 µM | IC50 [10]: 390 nM | inhibition [12]: > 50% | inhibition [15]: > 50%
Compound: COc1ccc2c(c1CN1CCNCC1)O/C(=C\c1c[nH]c3ncccc13)C2=O
inhibition at 10 µM (hERG (KCNH2)): 19%

IC50 [2]: 0.49 nM | Papp at 10 µM [3]: 0.31 ×10⁻⁶ cm/s | remaining at 1 h, 1 µM [4]: 58% | remaining at 1 h, 1 µM [5]: 82% | inhibition [6]: 62% | inhibition [7]: 61% | IC50 [1]: 0.41 nM | solubility [8]: 21 µM (≈ 8.92 µg/mL) | IC50 [9]: 0.4 nM | IC50 [10]: 140 nM | inhibition [12]: > 99% | inhibition [14]: 41% | inhibition [15]: 99%
Compound: COc1ccc2c(c1CN1CCNCC1)O/C(=C\c1c[nH]c3nc(Cl)ccc13)C2=O
inhibition at 10 µM (hERG (KCNH2)): 22% | inhibition [11]: 80%

inhibition [16]: 94% | inhibition [6]: 59% | inhibition [7]: 79% | IC50 [1]: 0.28 nM
Compound: COc1ccc2c(c1CN1CCNCC1)O/C(=C\c1c[nH]c3nc(F)ccc13)C2=O
inhibition [11]: 97%

inhibition [16]: 50% | Papp at 10 µM [3]: 0.13 ×10⁻⁶ cm/s | remaining at 1 h, 1 µM [4]: 69% | remaining at 1 h, 1 µM [5]: 74% | inhibition [17]: 10% | IC50 [1]: 0.64 nM | solubility [8]: 130 µM (≈ 52.6 µg/mL) | IC50 [10]: 300 nM | inhibition [14]: 25%
Compound: COc1ccc2c(c1CN1CCNCC1)O/C(=C\c1c[nH]c3nc(C)ccc13)C2=O
inhibition at 10 µM (hERG (KCNH2)): 14% | inhibition [11]: 91%
